In PubChem BioAssay:
Active and inactive are the calls of the source.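 The calls were made as follows, unless noted: active = visually confirmed hit in the image check and inhibition above 20%; inconclusive = visually confirmed hit but inhibition not above 20%; inactive = no visual hit in the image check.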

What was measured:
[1] = inhibitors of TNFa-induced NFkB p65 translocation, primary screen, imaging, HUVEC, MLSMR starter and 10KST1 sets (AID 438;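 active = inhibition above 20% together with a positive visual image hit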;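 also: compound added about 3h40 before a 20 min TNFalpha stimulation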;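 as to inhibition: signal is the nuclear over cytoplasmic p65 intensity ratio per well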); conditions: HUVEC TNFa-induced p65 nuclear translocation; cell count: measured here: nuclei count (cytotoxicity indicator), at 2.08 µM; inhibition: at 2 µM, stronger effect = higher value, 0% TNFa-plus-vehicle, 100% no-TNFa wells
[2] = endothelial E-selectin expression blockers – imaging, HUVEC, immunofluorescence, MLSMR starter and 10KST1 sets, primary screen (AID 487); conditions: HUVEC TNFalpha-induced E-selectin immunofluorescence imaging, at 2 µM; inhibition: stronger effect = higher value; nuclei count: measured here: cell number, toxicity;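 as to inhibition: signal is fraction of cell area covered by stained E-selectin grains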;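 as to nuclei count: 100% = median nuclei count of all wells on the same plate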
[3] = Primary imaging screen for DUSP6 inhibitors that restore phospho-Erk in transfected HeLa cells, chemical complementation (AID 609;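 active = compounds giving at least 50% inhibition in the cell-based MKP-3 phosphatase rescue imaging test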;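 as to inhibition: phospho-Erk level distribution per well compared with pooled transfected vehicle control wells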); conditions: HeLa MKP-3 transfected, phospho-Erk imaging KS statistic, at 10 µM, cells stimulated with TPA for 15 min
[4] = molecular target: Dual specificity protein phosphatase 6 (Homo sapiens) (UniProt Q16828); assay: as above; conditions: HeLa MKP-3 transfected, phospho-Erk imaging KS statistic; at 10 µM; stronger effect = higher value; cells stimulated with TPA for 15 min
[5] = molecular target: Voltage-gated potassium channel subunit beta-2 (Rattus norvegicus) (UniProt P62483); assay: inhibitors of rat Kvbeta2 reductase activity – biochemical, NADPH fluorescence, primary screen (AID 622;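 active = fluorescence slope higher than the sample average by over 3 SD, cut at about -0.22 in these data, passing the limit was not always enough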;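 also: slope of raw intensity against log time taken from 70 to 1610 s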); conditions: recombinant KvBeta, 4-cyanobenzaldehyde reduction, at 10 µM, stronger effect = higher value
[6] = molecular target: Voltage-gated potassium channel subunit beta-2 (Rattus norvegicus) (UniProt P62483); assay: enhancers of rat Kvbeta2 NADPH turnover – biochemical, NADPH fluorescence, primary screen (AID 623;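 active = NADPH fluorescence slope more negative than the mean of all samples by about 3 SD, 99.7% confidence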;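 also: fluorescence intensity change per second fitted from 20 to 320 s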); conditions: Recombinant KvBeta, NADPH fluorescence decrease slope, 10 min; at 10 µM; stronger effect = lower value
[7] = molecular target: Muscarinic acetylcholine receptor M4 (Homo sapiens) (UniProt P08173); assay: M4-linked GIRK flux change, two-sided – cell-based, HEK293 M4/GIRK, thallium flux, BTC-AM, M4 allosteric agonist project, primary screen (AID 625;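 active = fluorescence slope after compound addition differing from the mean of all tested samples at 99.7% confidence, mostly higher but some lower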;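 also: thallium influx through GIRK channels coupled to M4 in HEK293 cells with BTC-AM dye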); conditions: at 10 µM, actives lie on both sides
In short: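 Material: M4/GIRK1/GIRK2 stable HEK293 cell line. Medium: pH 7.3 thallium assay buffer. Dosing: single compound concentration, 10 µM final. Schedule: 1 h dye loading, 2 min kinetic read. Measured by: kinetic fluorescence with BTC-AM dye. Read-out: post-addition slope, 15–24 s, of baseline-normalized fluorescence. Benchmarks: carbachol and DMSO controls.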

[8] = inhibitors of larval lipid processing in zebrafish, primary screen, whole organism, PED6 fluorescence, gall bladder and intestine (AID 686;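 active = a full or partial loss of lipid-probe fluorescence in the fish gall bladder, intestine or both, judged by eye; inactive = no fluorescence loss, or compound toxic to the fish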;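 also: larvae 5 to 7 days old with five fish per well; signal comes from phospholipase A2 cleavage of quenched PED6 carried via bile; overnight exposure to compound and PED6 before scoring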); conditions: Zebrafish larvae PED6 lipid processing, fluorescence scoring; screened at 20 µM (by protocol)
In short: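 System: live zebrafish larvae aged 5-7 days, whole organism; measure: graded gall bladder and intestinal fluorescence inhibition per well; incubation: overnight exposure; reagent: ingested quenched lipid PED6 at 100 nM; signal: By-eye fluorescence microscopy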

[9] = loss of swimming-algae plug formation – whole organism, Chlamydomonas reinhardtii, WT vs cilia-less mutant, absorbance, 96-well, primary screen (AID 463189;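 active = inhibition at or above 50% relative to wild type and mutant plate controls; inactive = inhibition below 50%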;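 also: 0% = wild type cc124 cells in DMSO and 100% = ciliumless bld1 mutant cells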); conditions: Chlamydomonas reinhardtii gravitaxis, OD600 absorbance, 2 days; at 10 µM; stronger effect = higher value
[10] = measured here: cell density z-score
[11] = measured here: nuclear c-Myc green intensity z-score
[12] = measured here: nuclear pErk red intensity z-score, stronger effect = higher value

Chain of Muscarinic acetylcholine receptor M4 (Homo sapiens) (P08173 whole entry, looked up): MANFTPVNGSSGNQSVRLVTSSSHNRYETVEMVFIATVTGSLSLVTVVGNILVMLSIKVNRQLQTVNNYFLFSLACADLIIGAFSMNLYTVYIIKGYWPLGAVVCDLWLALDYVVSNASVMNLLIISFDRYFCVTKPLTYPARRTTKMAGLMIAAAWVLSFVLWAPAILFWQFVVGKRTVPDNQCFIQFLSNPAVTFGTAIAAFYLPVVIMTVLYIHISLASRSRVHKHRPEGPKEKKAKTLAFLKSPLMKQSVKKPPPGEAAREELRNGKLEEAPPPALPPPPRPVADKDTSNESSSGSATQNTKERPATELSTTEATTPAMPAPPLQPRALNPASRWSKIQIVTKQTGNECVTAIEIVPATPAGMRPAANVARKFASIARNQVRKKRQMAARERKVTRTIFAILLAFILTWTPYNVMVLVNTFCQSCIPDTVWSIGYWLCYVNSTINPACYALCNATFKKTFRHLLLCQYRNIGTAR
Chain of Voltage-gated potassium channel subunit beta-2 (Rattus norvegicus) (P62483 whole entry, looked up): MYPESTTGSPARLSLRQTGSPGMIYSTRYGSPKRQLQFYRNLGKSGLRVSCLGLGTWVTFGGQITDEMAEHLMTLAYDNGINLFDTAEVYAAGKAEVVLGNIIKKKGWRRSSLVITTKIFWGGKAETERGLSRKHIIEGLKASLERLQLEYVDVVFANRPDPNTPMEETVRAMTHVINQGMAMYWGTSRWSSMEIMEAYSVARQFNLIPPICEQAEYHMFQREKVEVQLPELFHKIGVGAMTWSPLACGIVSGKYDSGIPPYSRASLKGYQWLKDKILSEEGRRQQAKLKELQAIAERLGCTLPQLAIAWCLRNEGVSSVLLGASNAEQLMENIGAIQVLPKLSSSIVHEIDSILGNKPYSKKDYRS
Chain of Dual specificity protein phosphatase 6 (Homo sapiens) (Q16828 whole entry, looked up): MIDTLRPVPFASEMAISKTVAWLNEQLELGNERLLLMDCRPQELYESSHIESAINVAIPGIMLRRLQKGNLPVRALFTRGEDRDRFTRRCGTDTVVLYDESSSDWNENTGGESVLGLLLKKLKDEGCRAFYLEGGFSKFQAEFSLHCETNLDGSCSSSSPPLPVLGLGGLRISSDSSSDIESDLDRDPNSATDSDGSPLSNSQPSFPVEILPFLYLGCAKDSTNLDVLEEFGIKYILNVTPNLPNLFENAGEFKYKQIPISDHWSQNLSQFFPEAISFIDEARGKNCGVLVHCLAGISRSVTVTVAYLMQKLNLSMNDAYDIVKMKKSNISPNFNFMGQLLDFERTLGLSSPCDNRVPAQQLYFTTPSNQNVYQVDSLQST

Row | SMILES | cell count [1] | inhibition [1] | inhibition [2] | nuclei count [2] [%] | z-score [3, 10] | z-score [3, 11] | z-score [3, 12] | inhibition [4] | fluorescence slope [5] | NADPH fluorescence slope [6] | fluorescence slope [7] | outcome [8] | inhibition [9]
1 | Cn1c(=O)[nH]c(=O)c2c1nc(Br)n2CCSc1ncccn1 | 643 | -7.6% (inactive) | -107% (inactive) | 179 | 0.65 | -0.91 | -0.622 | -2.59% (inactive) | -0.446 (inactive) | -4.5e-05 (inactive) | 0.00519 (inactive) | inactive | 13.2% (inactive)
2 | Cc1cc(C)n(CC2CC(=O)N(c3ccc(C)c(Cl)c3)C2=O)n1 (centres undefined) | 597 | -3.7% (inactive) | 19% (inactive) | 93.4 | 1.31 | -0.417 | 0.186 | 12.8% (inactive) | -0.517 (inactive) | -2.4e-05 (inactive) | 0.00527 (inactive) | inactive | -14.7% (inactive)
3 | CC12CCC(=O)N1c1c(sc3nc(N4CCOCC4)c4c(c13)CCCC4)C(=O)N2 (centres undefined) | 363 | 1.4% (inactive) | -105% (inactive) | 122 | -0.444 | 1.24 | 0.642 | 5.42% (inactive) | -0.316 (inactive) | -5.5e-05 (inactive) | 0.00445 (inactive) | inactive | 26.7% (inactive)
4 | Cn1c(CSc2ncn[nH]2)nc2ccccc21 | 537 | -6.4% (inactive) | -75.5% (inactive) | 122 | -3.21 | 1.73 | 1.28 | 20.2% (inactive) | -0.49 (inactive) | -0.000116 (inactive) | 0.00416 (inactive) | inactive | -14.5% (inactive)
5 | CCc1nc(NCC2CCCO2)c(C#N)c2c1COC(C)(C)C2 (centres undefined) | 550 | -12.7% (inactive) | 2% (inactive) | 127 | -0.137 | -0.0587 | 0.863 | 1.9e-07% (inactive) | -0.316 (inactive) | -4e-05 (inactive) | 0.00695 (inactive) | inactive | -12.9% (inactive)
6 | C=CCNc1nc(C)nc(OC)n1 | 634 | -0.1% (inactive) | 69.9% (active) | 85.8 | -3.44 | 2.82 | 1.07 | 14.7% (inactive) | -0.481 (inactive) | -4.7e-05 (inactive) | 0.00536 (inactive) | inactive | -10.1% (inactive)
7 | CC(C)CSc1nc(N2CCOCC2)c2c(c1C#N)CC(C)(C)SC2 | 574 | -6% (inactive) | -69.8% (inactive) | 145 | -0.439 | -0.915 | -0.541 | -5.81% (inactive) | -0.424 (inactive) | -8.1e-05 (inactive) | 0.00667 (inactive) | inactive | 25.7% (inactive)
8 | CCC(=O)Nc1nc2ccccc2n1CCN(C)C | 551 | 4.1% (inactive) | -371% (inactive) | 131 | 0.711 | 0.524 | -0.675 | -1.98% (inactive) | -0.436 (inactive) | -1.7e-05 (inactive) | 0.00568 (inactive) | inactive | -5.07% (inactive)
9 | CC1(C)Cc2c(c(N3CCOCC3)nc3sc4c(=O)[nH]cnc4c23)CS1 | 493 | -5.7% (inactive) | 10.3% (inactive) | 100 | -0.312 | 0.705 | 1.1 | 7.93% (inactive) | -0.44 (inactive) | -1.9e-05 (inactive) | 0.00568 (inactive) | inactive | 28.7% (inactive)
10 | Cc1cccc(-c2nnc3n2N=C(c2ccc(Br)cc2)CS3)c1 | 769 | -2.9% (inactive) | -27.2% (inactive) | 176 | -0.385 | 0.639 | 0.0185 | -2.91% (inactive) | -0.433 (inactive) | -5.4e-05 (inactive) | 0.006 (inactive) | inactive | -0.766% (inactive)
11 | CCCc1cc(=O)oc2c(C)c(O)c(CN3CCCCC3)cc12 | 657 | -2.4% (inactive) | -23.3% (inactive) | 157 | -0.426 | -0.355 | 0.314 | 1.04% (inactive) | -0.00538 (inactive) | -1.8e-06 (inactive) | 0.00467 (inactive) | inactive | 0.97% (inactive)
12 | O=S(=O)(c1ccccc1)N(CC(O)CN1CCCCC1)c1ccccc1 (centres undefined) | 596 | -4.6% (inactive) | 36.6% (inactive) | 84.8 | -0.887 | 0.0372 | 0.232 | 5.42% (inactive) | -0.342 (inactive) | -2.3e-05 (inactive) | 0.00483 (inactive) | inactive | 26.5% (inactive)
13 | Cc1ccc(Cn2ncc3c(N4CCOCC4)ncnc32)cc1 | 551 | -1.3% (inactive) | -9.4% (inactive) | 152 | 0.711 | -0.178 | 0.142 | 7.93% (inactive) | -0.363 (inactive) | -3.8e-05 (inactive) | 0.00641 (inactive) | inactive | -4.03% (inactive)
